Reference: ChEMBL document CHEMBL6115053, “Optimization and Characterization of N-Acetamide Indoles as Antimalarials That Target PfATP4” (J Med Chem, 2025)
One block for each compound: values may come before it. The source made the active and inactive calls. No cut-off for these calls is given here.

Experiments:
Plasmodium falciparum [1] = assay: Antiplasmodial activity against W454-resistant population 1 Plasmodium falciparum 3D7 harboring Plasmodium falciparum ATP4 L928F mutant by LDH assay; assay type: functional, organism-based
Plasmodium falciparum [2] = assay: Antiplasmodial activity against Plasmodium falciparum 3D7 infected in RBC assessed as reduction in nucleotide level at 20 nM incubated for 5 hrs by LC-MS analysis; assay type: functional, organism-based
Plasmodium falciparum [3] = assay: Antiplasmodial activity against Plasmodium falciparum 3D7 infected in RBC assessed as reduction in deoxythymidine diphosphate level at 20 nM incubated for 5 hrs by LC-MS analysis; assay type: functional, organism-based
Plasmodium falciparum [4] = assay: Antiplasmodial activity against N-(2,6-difluorophenyl)-2-(6-(5-methyl-1,3,4-oxadiazol-2-yl)-1H-indol-1-yl)acetamide-resistant Plasmodium falciparum Dd2 harbouring ATP4 genome with 2.8 fold CNV by SYBR green staining based analysis; assay type: functional, organism-based
Plasmodium falciparum [5] = assay: Antiplasmodial activity against Plasmodium falciparum 3D7 infected in RBC assessed as reduction in extracellular parasite growth at 6.7 nM measured for 8 hrs by Giemsa-staining based microscopic analysis; assay type: functional; design: scale not given: the % may be the effect or the level left
How it was run: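 Giemsa-stained thin smears were read at 8 h and the percentages of extracellular and intracellular parasites counted, compared with untreated parasites at 0 h.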

Plasmodium falciparum [6] = assay: Antiplasmodial activity against N-(2,6-difluorophenyl)-2-(6-(5-methyl-1,3,4-oxadiazol-2-yl)-1H-indol-1-yl)acetamide-resistant Plasmodium falciparum Dd2 harboring plasmodium falciparum ATP4 F156L mutant by SYBR green staining based analysis; assay type: functional, organism-based
Plasmodium falciparum [7] = assay: Antiplasmodial activity against N-(2,6-difluorophenyl)-2-(6-(5-methyl-1,3,4-oxadiazol-2-yl)-1H-indol-1-yl)acetamide-resistant Plasmodium falciparum Dd2 harboring plasmodium falciparum ATP4 D425E mutant by SYBR green staining based analysis; assay type: functional, organism-based
Plasmodium falciparum [8] = assay: Antiplasmodial activity against W454-resistant population 3 Plasmodium falciparum 3D7 harboring Plasmodium falciparum ATP4 L928F mutant by LDH assay; assay type: functional, organism-based
Plasmodium falciparum [9] = assay: Antiplasmodial activity against W454-resistant population 2 Plasmodium falciparum 3D7 harboring Plasmodium falciparum ATP4 L928F mutant by LDH assay; assay type: functional, organism-based
Plasmodium falciparum [10] = assay: Antiplasmodial activity against multidrug-resistant Plasmodium falciparum Dd2 harboring plasmodium falciparum ATP4 G358S mutant by SYBR green staining based analysis; assay type: functional, organism-based
Plasmodium falciparum [11] = assay: Antiplasmodial activity against Plasmodium falciparum 3D7 infected in RBC assessed as reduction in deoxycytidine monophosphate level at 20 nM incubated for 5 hrs by LC-MS analysis; assay type: functional, organism-based
Plasmodium falciparum [12] = assay: Antiplasmodial activity against Plasmodium falciparum 3D7 infected in RBC assessed as reduction in deoxythymidine triphosphate level at 20 nM incubated for 5 hrs by LC-MS analysis; assay type: functional, organism-based
Plasmodium falciparum [13] = assay: Antiplasmodial activity against multidrug-resistant Plasmodium falciparum Dd2 harboring plasmodium falciparum ATP4 I398F/P990R/D1247Y mutant by SYBR green staining based analysis; assay type: functional, organism-based
Plasmodium falciparum [14] = assay: Antiplasmodial activity against Plasmodium falciparum 3D7 infected in RBC assessed as reduction in pyrimidine-deoxyribonucleotides level at 20 nM incubated for 5 hrs by LC-MS analysis; assay type: functional, organism-based
Plasmodium falciparum [15] = assay: Antiplasmodial activity against Plasmodium falciparum 3D7 infected in human […] cells incubated for 72 hrs; assay type: functional, organism-based; conditions: 3D7, 72 h
Plasmodium berghei [16] = assay: Antimalarial activity against Plasmodium berghei ANKA infected in female BALB/c mouse assessed as reduction in parasitemia at 30 mg/kg, po measured for 2 to 72 hrs post infection by Giemsa staining based light microscopy; assay type: functional; design: scale not given: the % may be the effect or the level left; conditions: time 2-72 hrs
Plasmodium berghei [17] = assay: Antimalarial activity against Plasmodium berghei ANKA infected in female BALB/c mouse assessed as parasitemia at 30 mg/kg, po measured for 2 to 72 hrs post infection by Giemsa staining based light microscopy; assay type: functional; conditions: time 2-72 hrs
[18] = Permeability across basolateral to apical side in human Caco-2 cells; assay type: ADME, cell-based
[19] = Metabolic stability in human liver microsome assessed as intrinsic clearance; assay type: ADME; conditions: microsomes
[20] = AUC (0 to last) in CD-1 mouse at 20 mg/kg, po; assay type: ADME, organism-based; conditions: in vivo
Plasmodium berghei [21] = assay: Antimalarial activity against Plasmodium berghei ANKA infected in female BALB/c mouse assessed as reduction in parasitemia at 50 mg/kg, po measured for 2 to 72 hrs post infection by Giemsa staining based light microscopy; assay type: functional; design: scale not given: the % may be the effect or the level left; conditions: time 2-72 hrs
Plasmodium berghei [22] = assay: Antimalarial activity against Plasmodium berghei ANKA infected in female BALB/c mouse assessed as parasitemia at 50 mg/kg, po measured for 2 to 72 hrs post infection by Giemsa staining based light microscopy; assay type: functional; conditions: time 2-72 hrs
[23] = Metabolic stability in rat hepatocyte […] assessed as intrinsic clearance measured per 10^6 cells; assay type: ADME, cell-based; conditions: hepatocytes
[24] = Half life in CD-1 mouse at 20 mg/kg, po; assay type: ADME, organism-based; conditions: in vivo
Plasmodium falciparum [25] = assay: Antiplasmodial activity against Plasmodium flaciparum NF54 stage V gametocytes infected in Anopheles stephensi with parasite infected blood meal assessed as reduction in oocyst count at 100 nM measured 7 days post blood infection by light microscopic analysis relative to control; assay type: functional; design: scale not given: the % may be the effect or the level left; conditions: time 7 day
How it was run: (§1)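 Stage V gametocytes of P. falciparum NF54 were treated with compound and fed to Anopheles stephensi in a standard membrane feeding assay. Midguts were dissected 7 days after the blood meal and oocysts counted. Results were given as average oocyst intensity ± SEM, with a t test against vehicle.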

HepG2 = assay: Cytotoxicity against human HepG2 cells assessed as inhibition of cell growth incubated for 48 hrs by celltiterglo assay; assay type: toxicity, cell-based; conditions: hepg2, 48 h
[26] = Lipophilicity, logD of compound at pH 7.4 by shake-flask method; assay type: physicochemical; conditions: buffer
[27] = Aqueous solubility in PBS buffer at pH 7.4; assay type: physicochemical
Plasmodium falciparum [28] = assay: Antimalarial activity against Plasmodium falciparum NF54 infected assessed as inhibition of male gamete formation incubated for 48 hrs by automated bright field microscopic analysis; assay type: functional, organism-based; conditions: NF54, 48 h
[29] = Clearance in CD-1 mouse at 20 mg/kg, po; assay type: ADME, organism-based; conditions: in vivo
[30] = Permeability across apical to basolateral side in human Caco-2 cells; assay type: ADME, cell-based
[31] = Cmax in CD-1 mouse at 20 mg/kg, po; assay type: ADME, organism-based; conditions: in vivo
Plasmodium falciparum [32] = assay: Antiplasmodial activity against Plasmodium flaciparum NF54 stage V gametocytes infected in Anopheles stephensi with parasite infected blood meal assessed as reduction in oocyst count at 500 nM measured 7 days post blood infection by light microscopic analysis relative to control; assay type: functional; design: scale not given: the % may be the effect or the level left; conditions: time 7 day; how it was run: as §1
[33] = Tmax in CD-1 mouse at 20 mg/kg, po; assay type: ADME, organism-based; conditions: in vivo
[34] = Metabolic stability in mouse liver microsome assessed as intrinsic clearance; assay type: ADME; conditions: microsomes
Plasmodium falciparum [35] = assay: Antiplasmodial activity against asexual Plasmodium falciparum 3D7 infected in human […] cells assessed as reduction in parasite growth measured for 72 hrs by LDH assay; assay type: functional, organism-based; conditions: 3D7, 72 h
Plasmodium falciparum [36] = assay: Antimalarial activity against Plasmodium falciparum NF54 infected assessed as inhibition of female gamete formation incubated for 48 hrs by automated bright field microscopic analysis; assay type: functional, organism-based; conditions: NF54, 48 h

SMILES: C[C@H]1Cc2c([nH]c3cc(Cl)c(F)cc23)[C@@]2(N1)C(=O)Nc1ccc(Cl)cc12 [CIPARGAMIN]
EC50 (Plasmodium falciparum [1]): < 2 nM
Activity (Plasmodium falciparum [2]): inactive
Activity (Plasmodium falciparum [3]): inactive
EC50 (Plasmodium falciparum [4]): 4 nM
Activity (Plasmodium falciparum [5]): ~24%
EC50 (Plasmodium falciparum [6]): 3 nM
EC50 (Plasmodium falciparum [7]): 2 nM
EC50 (Plasmodium falciparum [8]): 2 nM
EC50 (Plasmodium falciparum [9]): < 2 nM
EC50 (Plasmodium falciparum [10]): > 100 nM
Activity (Plasmodium falciparum [11]): inactive
Activity (Plasmodium falciparum [12]): inactive
EC50 (Plasmodium falciparum [13]): 4 nM
Activity (Plasmodium falciparum [14]): inactive
EC50 (Plasmodium falciparum [15]): 1 nM

SMILES: C[C@@H]1CC[C@H]2[C@@H](C)C(=O)O[C@@H]3O[C@@]4(C)CC[C@@H]1[C@]32OO4 [ARTEMISININ]
Activity (Plasmodium berghei [16]): 92.4%
Activity (Plasmodium berghei [17]): 2.6%

permeability [18]: 1.5 10^-6 cm/s
intrinsic clearance (CLint) [19]: < 3.5 µL/min/mg
AUC(0-t) [20]: 8190 ng·h/mL
intrinsic clearance (CLint) [23]: 2.6 uL/min/10^6 cells
half-life [24]: 2.16 h
logD [26]: 4.8
solubility kinetic [27]: < 2.5 µM
EC50 (Plasmodium falciparum [28]): 210 nM
CL/F [29]: 42 mL/min/kg
permeability [30]: 0.8 10^-6 cm/s
Cmax [31]: 700 ng/mL
Tmax [33]: 5.33 h
intrinsic clearance (CLint) [34]: 6.8 µL/min/mg
EC50 (Plasmodium falciparum [36]): 250 nM
SMILES: COc1cc(NC(=O)Cn2cc(Cl)c3cc(F)c(-c4cnn(C)c4)cc32)cc(OC)c1OC
Activity (Plasmodium berghei [21]): 55%
Activity (Plasmodium berghei [22]): 15.3%
Activity (Plasmodium falciparum [25]): 59%
CC50 (HepG2): > 40000 nM
Activity (Plasmodium falciparum [32]): 83%
EC50 (Plasmodium falciparum [35]): 13 nM
